# Screening data: PubChem, several laboratories
# S1P3 agonist: S1P3 (human) receptor agonism. S1P3 NFAT-BLA reporter cells, FRET ratio; relative to 1 µM S1P, basal subtracted. hit rate 0.1% among 60,000. Q99500. activation, % at 4.5 µM;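 active = activation above the screen-wide mean plus 3 SD, cut at about 4.5% in these data, passing the limit was not always enough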
#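 Assay system: stable CHO line with human S1P3, Gα16, NFAT-BLA reporter; Detection: FRET β-lactamase substrate fluorescence, excitation 405 nm, 460/535 nm emission ratio, background-subtracted; Read-out: percent activation versus median 1 µM S1P response, basal-subtracted, per plate; Incubation: cells plated overnight, compound 4 h 37 °C, substrate 2 h RT.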
# M1 antag: antagonists of rat M1 muscarinic receptor; CHO-M1 cells, Fluo-4 calcium, ACh EC80 antagonist mode; stronger effect = lower value; B-score at 10 µM; hit rate 3.4% among 64,000; AID 628;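 active = calcium fluorescence response, raw or row-and-column corrected B-score, differing from the plate sample mean either way at a set confidence level, mostly lower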
# D1 allo mod: allosteric modulators of human D1 dopamine receptor | P21728 | HEK293 D1, CRE-luciferase, dopamine EC30 potentiation; actives deviate in either direction | B-score at 10 µM | hit rate 5.9% among 58,000 | AID 641;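 active = luminescence count or its row- and column-corrected plate score outside the 99.7% band of the plate's sample wells, on either side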
# Target sequence (P21728 whole entry, looked up): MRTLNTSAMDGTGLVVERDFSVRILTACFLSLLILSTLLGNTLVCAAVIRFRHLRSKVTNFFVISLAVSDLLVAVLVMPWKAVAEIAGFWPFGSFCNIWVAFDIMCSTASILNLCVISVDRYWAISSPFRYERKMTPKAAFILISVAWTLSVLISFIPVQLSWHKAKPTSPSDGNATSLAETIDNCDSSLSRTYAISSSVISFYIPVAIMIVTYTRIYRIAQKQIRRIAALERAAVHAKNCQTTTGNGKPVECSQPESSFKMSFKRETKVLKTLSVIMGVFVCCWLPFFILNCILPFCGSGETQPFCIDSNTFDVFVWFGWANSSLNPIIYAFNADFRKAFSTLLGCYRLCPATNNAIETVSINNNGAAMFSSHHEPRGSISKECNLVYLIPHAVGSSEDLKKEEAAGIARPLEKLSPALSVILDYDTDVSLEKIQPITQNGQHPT
# S1P1 ag-PAM: S1P1 (human) agonism or agonism potentiation | P21453 | S1P1 CRE-bla cells, forskolin, beta-lactamase FRET, potentiator mode; S1P1 agonist co-added at EC20, 2 nM; 100% = saturating reference agonist, 0% = basal | activation, % at 9.5 µM | hit rate 0.57% among 56,000 | AID 449;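 active = activation above a cutoff set at the mean activation of all tested compounds plus 3 SD, cut at about 54% in these data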;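 note: forskolin at 4 µM as EC80 and the EC20 agonist is SEW2871; 100% = SEW2871 at its EC100 plus forskolin at EC80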
# M1 ag: M1 muscarinic receptor agonism; CHO-M1 cells, Fluo-4 calcium fluorescence, agonist mode; stronger effect = higher value; B-score at 10 µM; AID 626; hit rate 3% among 64,000;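 active = fluorescence rise, raw or as B-score row- and column-corrected plate score, outside the 99.7% band of its plate's samples, either direction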
# * marks the source's active call; other numbers are inactive results; . = not tested or not shown. Shown are actives, neighbours in structure and some others; about 11% of the full set was active somewhere.
SMILES,S1P3 agonist,M1 antag,D1 allo mod,S1P1 ag-PAM,M1 ag
Cc1ccnc(Nc2nc3ccccc3o2)n1,-0.9,0.486,-4.44*,-4.0,0.36
CCn1c(=O)c(C(C)=O)nc2ccccc21,1.3,0.433,1.02,-31.2,-0.255
C1CN(c2nc3nonc3nc2N2CCOCC2)CCO1,-0.9,1.13,.,6.4,0.363
c1ccc(CN2CCC3(CC2)Nc2ccccc2CO3)cc1,-1.3,-2.84*,-1.19,6.8,17*
CCCCC(=O)NCCc1cc2c(OC)ccc(OC)c2[nH]c1=O,-0.3,0.0709,1.8,-13.1,-0.644
O=C(CN(C(=O)c1cc2c(s1)CCC2)C1CCCC1)NCc1cccs1,.,0.641,0.0223,.,-0.215
CCN(CC)c1ccc2c(C)c(-c3ccc(N)cc3)c(=O)oc2c1,0.8,0.874,-0.00672,-6.8,0.505
CCOC(=O)COc1ccc(C(=O)NC2CCCCC2)cc1,-1.1,-0.56,-5.63*,.,-0.105
CN(C)c1nc(N)nc(N(c2ccccc2)c2ccccc2)n1,-1.2,0.581,0.192,-6.0,-1.23
O=C(Cn1nnc2ccccc21)NC1CCCCC1,-0.5,0.00984,0.581,-33.1,0.558
CCOC(=O)c1sc(N)c(C#N)c1CSc1nnc(C2CCCCC2)n1N,-0.5,0.362,.,-2.3,-0.281
COc1ccc(OC)c(S(=O)(=O)Nc2ccc(O)c(Sc3ncn[nH]3)c2)c1,-1.1,-0.553,-0.153,-14.1,-1.12
NC(=O)CSc1nnc(-c2ccc(S(=O)(=O)N3CCOCC3)cc2)n1Cc1ccccc1,-0.9,2.34*,.,1.2,-0.909
CCCc1n[nH]c2c1C(=O)C(C(=O)OC)C(C)(C)C2 (centres undefined),-0.5,-0.125,1.66,.,0.488
COC(=O)c1ccc2c(=O)n(CCC3=CCCCC3)c(SCC(=O)N3CCCC3)nc2c1,.,0.55,0.576,.,-0.665
Cc1ccc(-c2nnn(CC(=O)Nc3ccccc3-c3ccccc3)n2)c(-n2cnnn2)c1,-0.6,0.358,-0.571,-8.0,0.716
Cn1c(C(=O)N2CCN(C(=O)c3ccco3)CC2)cc2c(=O)n3ccccc3nc21,-0.7,-0.336,-0.133,-45.1,0.242
N#Cc1ccc(NC(=O)c2cc3cc4c5c(c3oc2=N)CCCN5CCC4)cc1,-0.4,0.191,0.291,-8.7,166*
Cc1ccc(Nc2nc(N3CCOCC3)c3ccccc3n2)cc1,-0.6,0.242,-5.8*,18.1,2.51
Cc1ccc(S(=O)(=O)N2CCN(C(=O)CN3CCOCC3)C2)cc1,0.9,-0.191,.,0.2,-0.588
CCOC(=O)C1CCCN(c2nc3ccccc3nc2C(C#N)C(=O)NCc2ccccc2)C1 (centres undefined),-1.7,0.0258,0.615,-6.5,20.9*
Cc1n[nH]c(C)c1Cc1ccc(C(=O)O)cc1,-0.4,-0.519,0.132,-0.4,0.0594
COc1cccc(CNC(=O)Nc2cccs2)c1,-1.2,.,-3.4*,6.4,.
Cc1sc2nc(NCCO)[nH]c(=O)c2c1C,-0.8,0.146,0.382,-9.5,0.0421
CCOC(=O)N1CCN(C(=O)Cn2cc3c(n2)CCCC3)CC1,-0.6,0.113,-0.545,11.6,-3.19*
SMILES,S1P3 agonist,M1 antag,D1 allo mod,S1P1 ag-PAM,M1 ag
O=C(O)CCCCCNC(=O)CCn1nnc2ccccc2c1=O,-1.9,1.58*,-0.306,-26.1,0.0559
COc1cccc(N(C(=O)CNC(=O)c2ccco2)C(C(=O)NC2CCCCC2)c2ccncc2)c1 (centres undefined),-0.1,0.0311,.,1.3,0.64
COc1ccc(N2CCCn3c2nc2c3c(=O)n(CCc3ccccc3)c(=O)n2C)cc1,-0.5,-0.155,-2.78*,2.1,0.078
Cc1cccc(NC(=O)C2CCCN2S(=O)(=O)c2cccc3cccnc23)c1 (centres undefined),-0.5,0.736*,0.72,2.6,0.721
COc1cccc(C2CC(c3cccc(C)c3)n3ncnc3N2)c1 (centres undefined),0.0,0.497,0.347,-21.7,0.285
COC(=O)[C@H](C)NC(=O)Nc1ccc(S(N)(=O)=O)cc1,-1.1,1.59*,0.295,-9.9,0.411
C/C(Cl)=C/Cn1c(SCCN2CCOCC2)nc2c1c(=O)[nH]c(=O)n2C,-1.2,-0.48,1.1,10.8,-0.129
O=C(Nc1ccc(S(=O)(=O)NCc2ccco2)cc1)c1ccc2ccccc2n1,-0.4,-0.333,0.133,96.5*,1.51
CCOc1ccc(OCc2cccc(C(=O)N3CCOCC3)c2)cc1,-0.8,0.621,-6.7*,-5.4,-0.0243
COc1ccc2nc(SCC(=O)NC(C)(C)C)[nH]c2c1,-0.3,-0.0143,-2.15*,8.2,-0.175
O=C(CSc1nnc(-c2c[nH]c3ccccc23)o1)N1c2ccccc2CCc2ccccc21,0.0,-0.221,-0.721,56.5,0.607
O=C(CCCCn1c(=O)c2ccccc2n(Cc2ccc(F)cc2Cl)c1=O)NCc1ccco1,.,0.426,14.3*,.,-0.649
CCNc1nnc(-c2ccc(C)cc2)o1,-1.2,0.105,-0.273,4.5,0.573
O=C(C1CC1)N1CCN=C1SCc1cccc(C(F)(F)F)c1,0.1,0.358,0.597,5.6,0.0526
c1ccc(Nc2nc3ccccc3[nH]2)nc1,-1.5,0.256,-0.54,9.1,0.0443
COc1cc2nc(N(C)C)nc(N)c2cc1OC,0.3,0.958,-4.64*,-41.0,-0.485
COc1ccc(OC)c(C2/C(=C(\O)c3c(C)nc4ccccn34)C(=O)C(=O)N2CCCN(C)C)c1 (centres undefined),-0.8,2.4*,-0.571,-4.0,1.24
CCCCCOC(=O)CSc1nc2c(c(=O)[nH]c(=O)n2C)n1Cc1ccc(Cl)cc1,-1.0,0.184,0.107,7.9,0.446
C=CCn1c(SCc2c(F)cccc2Cl)nnc1-c1ccco1,-0.5,-0.11,0.0281,-9.3,-0.433
COC(=O)c1ccc(C2C(C(=O)OC(C)C)=C(C)N=C3SCCC(=O)N32)cc1 (centres undefined),-1.6,-0.131,0.392,-19.6,-0.217
CC1CC=C2C(C#N)=C(N)C(C#N)(C#N)C(c3cccs3)C2C1 (centres undefined),.,1.09,-3.02,.,11.6*
Clc1ccccc1OCCCCn1ccnc1,0.2,0.312,-0.194,-13.8,2.16
CCOc1cccc(NC(=O)C2CC(=O)NC(=Nc3ccccc3)S2)c1 (centres undefined),-5.2,-0.537,4.06,2.1,-0.231
CCN(CC)CCCN1C(=O)C(O)=C(C(=O)c2cc3cccc(OC)c3o2)C1c1ccncc1 (centres undefined),-0.6,0.0114,0.857,3.9,-0.0596
COc1ccc(NC(=O)NCCN2CCN(c3cccc(Cl)c3)CC2)cc1,-0.7,0.371,-0.685,17.4,-0.721
O=C(Nc1nc2ccccc2[nH]1)c1ccccc1F,-1.0,0.191,-7.94*,-0.2,-0.82
Cn1c(O)c(C=Nc2ccc(Cc3ccncc3)cc2)c(=O)n(C)c1=O,-4.2,-0.0418,.,1.7,0.514
COc1ccc(-c2cc(-c3ccccc3)n3ncnc3n2)cc1,-5.2,-0.33,0.946,-1.6,2.1
c1ccc(N2CCN(Cc3ccnc4ccccc34)CC2)cc1,-1.8,-1.24,-1.76,78.1*,-1.65
c1ccc(C2=Nn3c(nnc3-c3n[nH]c4c3CCC4)SC2)cc1,0.1,0.357,-3.58*,-28.3,-0.14
